Measurements published in PMC7993274 (Clinical and Translational Science, 2020).

Legend:
[1] = Treatment-emergent adverse events, SAD period; format: in vivo, human
Procedure, shortened: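 Double-blind, placebo-controlled study in healthy men and nonchildbearing women aged 18–55 y. The SAD period gave one fasted oral dose; the MAD period gave fed dosing q.d. for 10 days, plus a separate b.i.d. cohort. TEAEs, serious AEs and discontinuation AEs were monitored ≥28 days after the last dose. Vital signs, physical exam, 12-lead ECG, hematology, clinical chemistry and urinalysis were also recorded. Data summarized descriptively.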

[2] = system: MRP2; details: cited from earlier work
[3] = background statement, no reference given; cited from earlier work
[4] = system: OATP1B1; details: cited from earlier work

Cn1cc(-c2cn3nccc3c(-c3cnn([C@]4(CC#N)C[C@@H](C#N)C4)c3)n2)cn1 [PF‐06826647]
1 (14.3) n (%): Participants with AEs ([1]; SAD 100 mg (n = 7)) | Participants with TEAEs: Edema ([1]; SAD 100 mg (n = 7)) | Participants with TEAEs: Face edema ([1]; SAD 100 mg (n = 7)) | Participants with TEAEs: Gastrointestinal disorders (SOC) ([1]; SAD 100 mg (n = 7)) | Participants with TEAEs: General disorders and administration site conditions (SOC) ([1]; SAD 100 mg (n = 7)) | Participants with TEAEs: Headache ([1]; SAD 100 mg (n = 7)) | Participants with TEAEs: Injury, poisoning, and procedural complications (SOC) ([1]; SAD 100 mg (n = 7)) | Participants with TEAEs: Nausea ([1]; SAD 100 mg (n = 7)) | Participants with TEAEs: Nervous system disorders (SOC) ([1]; SAD 100 mg (n = 7)) | Participants with TEAEs: Periorbital hematoma ([1]; SAD 100 mg (n = 7)) | Participants with TEAEs: Periorbital hemorrhage ([1]; SAD 100 mg (n = 7)) | Participants with TEAEs: Pruritus ([1]; SAD 100 mg (n = 7)) | Participants with TEAEs: Rash ([1]; SAD 100 mg (n = 7)) | Participants with TEAEs: Skin and subcutaneous tissue disorders (SOC) ([1]; SAD 100 mg (n = 7)) | Participants with TEAEs: Urticaria ([1]; SAD 100 mg (n = 7))
minimal inhibition: inhibition of transporter protein MRP2 [2] | inhibition of transporter protein OATP1B1 [4]
1 (16.7) n (%): Participants with TEAEs: Alanine aminotransferase increased ([1]; SAD 1,600 mg (n = 6)) | Participants with TEAEs: Aspartate aminotransferase increased ([1]; SAD 1,600 mg (n = 6)) | Participants with TEAEs: General disorders and administration site conditions (SOC) ([1]; SAD 1,600 mg (n = 6)) | Participants with TEAEs: Investigations (SOC) ([1]; SAD 1,600 mg (n = 6)) | Participants with TEAEs: Peripheral swelling ([1]; SAD 1,600 mg (n = 6))
< 1.7: pKa [3]
3 n: AEs ([1]; SAD 1,600 mg (n = 6))
0 n: SAEs ([1]; SAD 30 mg (n = 8)) | Severe AEs ([1]; SAD 30 mg (n = 8)) | AEs leading to study drug dose reduction or interruption ([1]; SAD 100 mg (n = 7)) | SAEs ([1]; SAD 100 mg (n = 7)) | Severe AEs ([1]; SAD 100 mg (n = 7)) | AEs ([1]; SAD 400 mg (n = 8)) | AEs leading to study drug dose reduction or interruption ([1]; SAD 400 mg (n = 8)) | SAEs ([1]; SAD 400 mg (n = 8)) | Severe AEs ([1]; SAD 400 mg (n = 8)) | AEs leading to study drug dose reduction or interruption ([1]; SAD 1,600 mg (n = 6)) | SAEs ([1]; SAD 1,600 mg (n = 6)) | Severe AEs ([1]; SAD 1,600 mg (n = 6))
0 n (%): Participants with TEAEs: Pruritus ([1]; SAD 30 mg (n = 8)) | Participants with TEAEs: Rash ([1]; SAD 30 mg (n = 8)) | Participants with TEAEs: Skin and subcutaneous tissue disorders (SOC) ([1]; SAD 30 mg (n = 8)) | Participants with TEAEs: Urticaria ([1]; SAD 30 mg (n = 8)) | Participants with TEAEs: Alanine aminotransferase increased ([1]; SAD 100 mg (n = 7)) | Participants with TEAEs: Aspartate aminotransferase increased ([1]; SAD 100 mg (n = 7)) | Participants with TEAEs: Investigations (SOC) ([1]; SAD 100 mg (n = 7)) | Participants with TEAEs: Peripheral swelling ([1]; SAD 100 mg (n = 7)) | Participants with AEs ([1]; SAD 400 mg (n = 8)) | Participants with TEAEs: Alanine aminotransferase increased ([1]; SAD 400 mg (n = 8)) | Participants with TEAEs: Aspartate aminotransferase increased ([1]; SAD 400 mg (n = 8)) | Participants with TEAEs: Edema ([1]; SAD 400 mg (n = 8)) | Participants with TEAEs: Face edema ([1]; SAD 400 mg (n = 8)) | Participants with TEAEs: Gastrointestinal disorders (SOC) ([1]; SAD 400 mg (n = 8)) | Participants with TEAEs: General disorders and administration site conditions (SOC) ([1]; SAD 400 mg (n = 8)) | Participants with TEAEs: Headache ([1]; SAD 400 mg (n = 8)) | Participants with TEAEs: Injury, poisoning, and procedural complications (SOC) ([1]; SAD 400 mg (n = 8)) | Participants with TEAEs: Investigations (SOC) ([1]; SAD 400 mg (n = 8)) | Participants with TEAEs: Nausea ([1]; SAD 400 mg (n = 8)) | Participants with TEAEs: Nervous system disorders (SOC) ([1]; SAD 400 mg (n = 8)) | Participants with TEAEs: Periorbital hematoma ([1]; SAD 400 mg (n = 8)) | Participants with TEAEs: Periorbital hemorrhage ([1]; SAD 400 mg (n = 8)) | Participants with TEAEs: Peripheral swelling ([1]; SAD 400 mg (n = 8)) | Participants with TEAEs: Pruritus ([1]; SAD 400 mg (n = 8)) | Participants with TEAEs: Rash ([1]; SAD 400 mg (n = 8)) | Participants with TEAEs: Skin and subcutaneous tissue disorders (SOC) ([1]; SAD 400 mg (n = 8)) | Participants with TEAEs: Urticaria ([1]; SAD 400 mg (n = 8)) | Participants with TEAEs: Edema ([1]; SAD 1,600 mg (n = 6)) | Participants with TEAEs: Face edema ([1]; SAD 1,600 mg (n = 6)) | Participants with TEAEs: Gastrointestinal disorders (SOC) ([1]; SAD 1,600 mg (n = 6)) | Participants with TEAEs: Headache ([1]; SAD 1,600 mg (n = 6)) | Participants with TEAEs: Injury, poisoning, and procedural complications (SOC) ([1]; SAD 1,600 mg (n = 6)) | Participants with TEAEs: Nausea ([1]; SAD 1,600 mg (n = 6)) | Participants with TEAEs: Nervous system disorders (SOC) ([1]; SAD 1,600 mg (n = 6)) | Participants with TEAEs: Periorbital hematoma ([1]; SAD 1,600 mg (n = 6)) | Participants with TEAEs: Periorbital hemorrhage ([1]; SAD 1,600 mg (n = 6)) | Participants with TEAEs: Pruritus ([1]; SAD 1,600 mg (n = 6)) | Participants with TEAEs: Rash ([1]; SAD 1,600 mg (n = 6)) | Participants with TEAEs: Skin and subcutaneous tissue disorders (SOC) ([1]; SAD 1,600 mg (n = 6)) | Participants with TEAEs: Urticaria ([1]; SAD 1,600 mg (n = 6))
9 n: AEs ([1]; SAD 100 mg (n = 7))
2 (33.3) n (%): Participants with AEs ([1]; SAD 1,600 mg (n = 6))
